HKDC1 act = increases human hexokinase HKDC1 activity | Q2TB90 | recombinant HKDC1, G6PDH/diaphorase resazurin fluorescence; active compounds read low | activity change, negative = activation, % at 20 µM | 340,000 compounds, 0.056% hits | AID 493187;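 active means activation of 40% or more at 20 µM, a change of -40% or lower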
Target sequence (Q2TB90 whole entry, looked up): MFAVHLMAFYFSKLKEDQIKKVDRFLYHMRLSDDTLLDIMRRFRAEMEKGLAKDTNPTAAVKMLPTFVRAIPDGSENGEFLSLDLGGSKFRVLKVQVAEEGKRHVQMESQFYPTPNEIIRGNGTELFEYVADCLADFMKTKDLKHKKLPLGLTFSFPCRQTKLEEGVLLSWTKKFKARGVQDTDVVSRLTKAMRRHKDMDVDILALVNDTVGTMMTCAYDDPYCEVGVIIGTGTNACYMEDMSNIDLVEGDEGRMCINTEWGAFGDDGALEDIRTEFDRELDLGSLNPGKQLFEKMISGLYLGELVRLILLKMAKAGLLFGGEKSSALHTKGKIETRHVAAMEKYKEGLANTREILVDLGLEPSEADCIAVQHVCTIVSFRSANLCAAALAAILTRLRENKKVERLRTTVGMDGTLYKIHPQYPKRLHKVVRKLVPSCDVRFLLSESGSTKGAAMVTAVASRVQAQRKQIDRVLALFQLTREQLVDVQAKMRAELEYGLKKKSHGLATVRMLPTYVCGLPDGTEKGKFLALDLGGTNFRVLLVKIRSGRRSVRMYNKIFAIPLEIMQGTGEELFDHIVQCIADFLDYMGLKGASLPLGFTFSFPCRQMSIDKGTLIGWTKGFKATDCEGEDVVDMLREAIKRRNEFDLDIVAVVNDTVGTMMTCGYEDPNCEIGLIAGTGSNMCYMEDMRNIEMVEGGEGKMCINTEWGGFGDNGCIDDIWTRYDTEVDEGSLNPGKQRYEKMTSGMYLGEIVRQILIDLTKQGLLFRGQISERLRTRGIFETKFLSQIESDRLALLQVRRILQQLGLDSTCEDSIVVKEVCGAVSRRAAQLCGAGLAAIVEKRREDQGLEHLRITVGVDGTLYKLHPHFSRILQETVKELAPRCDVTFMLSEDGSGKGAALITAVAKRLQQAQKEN
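Material: in-house human HKDC1 enzyme, G6PDH and diaphorase coupling enzymes | Quantity: HKDC1 at 5 µg/mL final | Medium: Tris buffer at pH 8.0 containing MgCl2 | Compound dosing: 20 µM single dose | Schedule: 90 min reaction at room temperature, dark | Measured by: Resorufin fluorescence, 525/613 nm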
Active calls of the source: *. Not all results are given here.

SMILES | HKDC1 act
COc1ccc(NC(=O)c2cc3ccccc3cc2O)cc1 | 38
O=S(=O)(Nc1ccc(O)c2ccccc12)c1cccs1 | 51
CC(=NNC(=S)N1CC2CCC(CC2)C1)c1cnccn1 | -47*
COc1ccc(-n2c(C)cc(C(=O)CCl)c2C)cc1 | 35
Cc1cccc(N=C2NN=C(c3ccc4c(c3)OCCO4)CS2)c1 | -62*
COCCN1C=C2C(=O)C(C)(OC(=O)CCC(=O)OC)C(=O)C(Br)=C2C=C1c1ccc(OC)cc1 (stereo unspecified) | 38
CC(C)CNC(=O)COC(=O)CNC(=O)c1cc(Cl)cc([N+](=O)[O-])c1 | -52*
CCn1c2ccccc2c2nc3cc(S(=O)(=O)N4CCOCC4)ccc3nc21 | -61*
COc1cccc(CC(Cc2nc3ccccc3[nH]2)c2nc3ccccc3[nH]2)c1 (stereo unspecified) | 50
Cc1cc(C)n2nc(SCc3nnc(SCc4ccccc4C)s3)nc2n1 | 53
COc1ccc(C2=CC3=C(Br)C(=O)C(C)(OC(=O)c4ccco4)C(=O)C3=CO2)cc1 (stereo unspecified) | 42
Cc1ccc(C)c(S(=O)(=O)Nc2cc(SCC(=O)O)c(O)c3ccccc23)c1 | 63
CCN(CC)c1ccc(/C=N/NC(=O)c2cccc(S(=O)(=O)Nc3ccccc3OC)c2)c(O)c1 | -43*
Cc1cc(NC(=S)NC(=O)c2ccccc2)ccc1-c1cc2ccccc2oc1=O | -47*
CCOC(=O)c1ccc(N=C2C(=S)N(c3ccc(C(=O)OCC)cc3)C(=N)N2/N=C/c2ccccc2)cc1 | -136*
Cc1ccc(Cl)cc1NC1=C/C(=N\S(=O)(=O)c2cccs2)c2ccccc2C1=O | 36
COc1cccc2c1C(=O)C=C(C)C2=O | -43*
Cc1ccc(C)c(S(=O)(=O)Nc2ccc(O)c3ccccc23)c1 | 48
CC1CCc2c(c3ccccc3n2C(=O)CCl)C1 (stereo unspecified) | 46
CCN1CCN(c2cc3c(nn2)Oc2ccccc2N3C)CC1 | -44*
O=C(CNC(=O)c1ccncc1)N/N=C/c1ccc(O)cc1O | -41*
O=C(NCCC(=O)N1CCCC(C(F)(F)F)C1)c1ccc(Br)cc1 (stereo unspecified) | 36
Cc1ccccc1NC1=C/C(=N\S(=O)(=O)c2cccs2)c2ccccc2C1=O | 63
COc1cc(OC)c(OC)cc1CCC(C)NCCC(c1ccccc1)c1ccccc1 (stereo unspecified) | 81
CN(C)c1ccc(Cc2cc3c(O)ccc(O)c3cc(Cc3ccc(N(C)C)cc3)c2=O)cc1 | 60
SMILES | HKDC1 act
CC(=O)NC1C(=O)N(CCN2CCOCC2)c2ccc(C)cc21 (stereo unspecified) | 86
COc1ccccc1Nc1ccc2c(O)cc(S(=O)(=O)O)cc2c1 | 38
CC1C/C(=C\c2cccnc2)C(=O)/C(=C/c2cccnc2)C1 (stereo unspecified) | 40
Nc1ccc(S(=O)(=O)c2cc(O)c3ccccc3c2O)cc1 | 55
O=C(CCc1ccccc1)NCC(=O)N/N=C/c1ccc(O)cc1O | -43*
NC(=NCCCCCCN=C(N)/N=C(\N)Nc1ccc(Cl)cc1)/N=C(\N)Nc1ccc(Cl)cc1 | 53
O=c1cc(O)c2sc(Nc3ccc(F)c(Cl)c3)nc2[nH]1 | 46
O=S(=O)(CCSc1nc2ccccc2s1)c1nc2ccccc2s1 | 39
C=CCN1C=C2C(=O)C(C)(OC(=O)CCC(=O)OC)C(=O)C(Br)=C2C=C1c1ccc(OC)cc1 (stereo unspecified) | 36
Cc1cc(C)c(S(=O)(=O)/N=C2/C=C(Sc3ncn[nH]3)C(=O)c3ccccc32)cc1C | 64
COc1ccc(N(CCCN2C(=O)c3cccc4cccc(c34)C2=O)C(=O)c2cccnc2)cc1 | 36
COc1ccc(OC)c(NC(=O)CSc2ccc(-c3ccco3)nn2)c1 | 43
O=S(=O)(c1cccc(COc2ccc(Cl)cc2Cl)c1)N1CCOCC1 | 39
CCOc1ccc2c(c1)C(NC(C)=O)C(=O)N2CCN1CCOCC1 (stereo unspecified) | 82
Cc1sc(-c2ccccn2)nc1OC(=O)c1ccc(F)cc1F | -50*
Cc1cc(C(=O)N=Nc2c(O)n(C(C)C)c3ccccc23)n[nH]1 | 40
Cc1ccccc1NC(=S)N/N=C/c1ccc(O)cc1O | -42*
CC(=NNC(=S)N1CC2CCC(CC2)C1)c1ccncn1 | -54*
COc1ccc(CN2C=C3C(=O)C(C)(OC(=O)C4CCCC4)C(=O)C=C3C=C2c2ccsc2)cc1 (stereo unspecified) | 35
O=C1C=C(NCc2ccccc2)c2ccccc2C1=O | 80
CCCN(CCC)C(=O)c1cc([N+](=O)[O-])cc2c1-c1ccc([N+](=O)[O-])cc1C2=C(C#N)C#N | 41
O=[N+]([O-])c1ccc(N/N=C/c2ccc(O)c(O)c2O)c(S(=O)(=O)N2CCOCC2)c1 | 38
COC(=O)c1c(NC(C)=O)sc(Cc2ccccc2)c1C | -77*
COc1cc(NC(=O)c2cnc(N)s2)cc(C(=O)Nc2cccc(C(F)(F)F)c2)c1 | 59
CCN(CC)C(=O)c1ccc(C(=O)c2c(C)cc(C)cc2C)cc1 | 39
SMILES | HKDC1 act
NC1=CC(=O)C(=O)c2ccccc21 | 49
COc1ccc(-c2nc3c(c(=O)n(C)c(=O)n3C)n2CC2CC(c3ccccc3)=NO2)cc1OC (stereo unspecified) | -48*
O=C1NN(c2ccc(F)c(Cl)c2)C(=O)/C1=C\c1cccc(OC(=O)c2cccs2)c1 | 44
O=C(NNC(=S)Nc1ccc(Cl)c(Cl)c1)c1ccccn1 | -57*
CCOC(=O)c1c(C)[nH]c(C2=NNC(=Nc3ccccc3)SC2)c1C | -306*
O=C1C(F)=CC(COC(c2ccccc2)(c2ccccc2)c2ccccc2)OC1n1cc(F)c(=O)[nH]c1=O (stereo unspecified) | 40
CCCCC[C@H](O)/C=C/[C@@H]1[C@@H](C/C=C\CCCC(=O)OC)[C@@H](O)C[C@H]1O | 77
O=C1C=CC(=O)c2c(O)c(CO)c(CO)c(O)c21 | 49
COc1ccc(S(=O)(=O)/N=C2\C=C(Nc3ccc(O)cc3)C(=O)c3ccccc32)cc1 | 42
O/C=c1\ccc2cccc3nc(C(F)(F)F)nc1c23 | 40
O=C(CCl)N1c2ccccc2Sc2c1ccc1ccccc21 | 44
COc1cc(/C=C2\SC(=S)N(c3cccnc3)C2=O)ccc1O | 38
O=C1C(Cl)=C(NCc2cccnc2)C(=O)c2ccccc21 | -45*
CCc1nc2sc3c(=O)[nH]cnc3c2c2c1CSC(C)(C)C2 | 37
CCCOc1ccc(/C=N/NC(=S)Nc2ccccc2[N+](=O)[O-])c(O)c1 | -48*
CN(C)c1ncc(C2=C(Cl)C(=O)C(N3CCCC3)=C(Cl)C2=O)s1 | 35
NS(=O)(=O)c1ccc(N/N=C/c2ccc(O)c(O)c2O)c([N+](=O)[O-])c1 | 36
CC(=O)C1=C(c2ccccc2)N(C(C)=O)n2c(C)nnc2S1 | -315*
COC(=O)c1ccc(NC(=O)CSc2n[nH]c(-c3ccncc3)n2)cc1 | 36
CCOC(=O)c1cc2c(=Cc3ccc(N(C)C)cc3)c3ccccc3n2[n+]1C | 37
CC(=O)NC1=C(N(C)C2CCS(=O)(=O)C2)C(=O)c2ccccc2C1=O (stereo unspecified) | 39
Nc1nc(N2CCN(c3ccccn3)CC2)nc2ccccc12 | -58*
CCCC[n+]1c2ccccc2cc2ccccc21 | 42
Cc1ccc(C2=NNC(=Nc3ccc(F)cc3)SC2)cc1 | -70*

Screens from PubChem.
